# A selection: hits, their analogues and other compounds. The true share with any hit is near 2.7%.
# FLuc inhib CS: firefly luciferase enzyme inhibitors, primary screen, artefact control for luciferase-based inhibitor screens, biochemical, luminescence, ATPLite. Luciferin 4-monooxygenase (Photinus pyralis), P08659. 10 min. inhibition, % at 10 µM. actives 1.5% (n = 200,000). AID 1006, 2008;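 active = inhibition above about 50% when tested at 10 µM, limit read from the data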
# Target sequence (P08659 whole entry, looked up): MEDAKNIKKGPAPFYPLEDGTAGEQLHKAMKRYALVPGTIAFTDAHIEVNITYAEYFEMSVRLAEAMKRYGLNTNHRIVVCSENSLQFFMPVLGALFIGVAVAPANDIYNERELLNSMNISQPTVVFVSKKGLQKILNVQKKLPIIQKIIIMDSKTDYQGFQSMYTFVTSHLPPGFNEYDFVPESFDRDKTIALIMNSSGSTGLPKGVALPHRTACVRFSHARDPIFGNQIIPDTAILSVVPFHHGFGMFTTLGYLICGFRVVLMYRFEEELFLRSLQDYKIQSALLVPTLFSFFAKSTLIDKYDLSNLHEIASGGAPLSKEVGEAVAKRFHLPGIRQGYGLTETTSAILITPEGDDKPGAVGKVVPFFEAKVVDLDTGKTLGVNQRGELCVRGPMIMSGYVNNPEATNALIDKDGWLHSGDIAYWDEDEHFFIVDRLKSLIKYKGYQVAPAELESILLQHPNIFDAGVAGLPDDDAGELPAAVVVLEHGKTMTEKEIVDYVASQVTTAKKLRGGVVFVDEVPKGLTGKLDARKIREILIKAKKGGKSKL
# Measles CPE: compounds protecting cells from measles virus cytopathic effect, primary screen, measles RdRp inhibitor project, single point, MLSMR library, absorbance; Measles virus-infected cells, CPE protection; protection (pct of control), % at 4 µM; actives 1.5% (n = 140,000); in the data active = protection mostly above about 24%, no sharp cut-off; inactive = mostly below about 26%
# Redox H2O2 prof: compounds producing H2O2 with reducing agent – biochemical, NIH compound library profiling, artefact control for MLSCN library redox annotation, primary screen; AID 878, 2007; activation, % at 10 µM; DTT-dependent redox cycling H2O2, phenol red/HRP absorbance; 100% = 100 µM peroxide control, 0% = buffer; actives 0.03% (n = 200,000);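 active = activation of at least 50% relative to the plate's high and low controls in the primary single-dose screen; inactive = activation below 50%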;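 note: compound incubated with DTT at 0.8 mM final as the reducing agent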
# ABCG2 inh: ABCG2 efflux pump inhibitors, primary screen, multiplex with ABCB1, IgMXP3 cells, flow cytometry; JC-1 efflux; Broad substrate specificity ATP-binding cassette transporter ABCG2 (Homo sapiens), Q9UNQ0; actives 0.1% (n = 190,000); AID 1325, 2008; inhibition, % at 6.6 µM;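 active = inhibition above 80%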;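 note: 0% = DMSO and 100% = nicardipine control wells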
#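 test system = two drug-resistant human cell lines, ABCG2 and ABCB1 | amount = 3 million cells/mL final, two lines in 1:1 ratio | reagent = JC-1 transporter substrate | doses = one concentration, 6.6 µM final | incubation = 10 min at 25 °C | signal = flow cytometric JC-1 green MFI at 530 nm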
# FLuc stim CS: FLuc activators, initial screening, artefact control for FLuc-dependent activation tests, biochemical, ATPlite luminescence | ATPlite luciferase biochemical, 10 min; 0 = ATP-free wells, 1 = DMSO control | 200,000 tested, under 10 active | AID 1027, 2008 | activation factor at 10 µM;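 active = luciferase activation factor, scaled between plate controls, of at least 2 with compound at 10 µM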
#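 Material: Luciferase/luciferin reagent mix | Doses: Test compounds dosed from 2 mM stocks in 100% DMSO | Timing: 10 min incubation after luciferase reagent addition, room temperature | Measured by: Luminescence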
# ABCB1 block: ABCB1 efflux pump inhibitors, primary screen, cell-based, multiplex, flow cytometry, ABCG2 counter-screen; ATP-dependent translocase ABCB1 (Homo sapiens), P08183; CCRF-Adr cells, JC-1 efflux; inhibition, % at 6.6 µM; actives 0.067% (n = 190,000); AID 1326, 2008; in the data active = inhibition above about 40%;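 note: 0% = vehicle and 100% = reference inhibitor; higher value means more JC-1 retained so stronger ABCB1 efflux block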
# Active calls of the source: *; x = no result given.
SMILES,FLuc inhib CS,Measles CPE,Redox H2O2 prof,ABCG2 inh,FLuc stim CS,ABCB1 block
CC1(C)C2CC=C(/C=N/NC(=S)NCCc3ccccc3)C1C2 (configuration not stated),-8,x,-1,5,1.1,-1
CCOC(=O)Cn1c(S(=O)(=O)Cc2ccc(F)cc2)nc(-c2ccccc2)c1-c1ccccc1,-3,52*,-4,4,1,1
CCOc1ccc(C(O)C(CN2CCOCC2)c2ccccc2)cc1 (configuration not stated),0,4,1,-2,1,-3
CCCc1ccc(-c2cc(C(=O)N/N=C/c3ccc([N+](=O)[O-])o3)c3ccccc3n2)cc1,94*,22,0,-1,0.1,0
Cc1ccc(S(=O)(=O)N2CCC(C(=O)Nc3ccccc3N3CCCCC3)CC2)cc1,0,34*,1,49,1,10
CS(=O)(=O)N1CC(C(=O)NC2CCCC2)Oc2ccc(Cl)cc21 (configuration not stated),-7,17,1,4,1.1,1
CCOC(=O)/C(C#N)=C/c1cc(C)n(-c2ccc(Br)cc2)c1C,-8,16,1,1,1.1,0
CCc1ccccc1NC(=O)c1cc(=O)c2ccccc2o1,-4,x,0,1,1,0
CCC(C)NC(=O)c1cc(CC(C)C)on1 (configuration not stated),11,54*,0,-3,0.9,-2
COc1cc(C)c(C)cc1S(=O)(=O)N1CCCCC1c1cccnc1 (configuration not stated),-6,51*,0,5,1.1,1
COCCNC(=O)C(c1ccc(C)cc1)N(C(=O)C(=O)NC1CCCC1)c1ccc2c(c1)OCCO2 (configuration not stated),-2,x,0,3,1,1
CN(C(=O)CCc1ccccc1)c1nnc(-c2ccncc2)s1,-6,x,0,2,1.1,0
COc1ccccc1/C=C/C(=O)NCC(=O)N/N=C(\CCC(=O)O)c1ccccc1,1,x,0,4,1,1
C[C@H](CO)NC(=O)[C@H](C)[C@H]1C[C@]1(C)[C@H](NC(=O)OCc1ccccc1)c1ccccc1,-6,17,0,11,1.1,1
OCCNc1nc2ccccc2n1CCN1CCCCC1,-5,47*,0,27,1,3
CCOc1ccccc1NC(=S)N1CCC(c2nc3ccccc3o2)CC1,-4,18,0,7,1,1
COc1ccc(OC)c(/C=N/Nc2nncn2/N=C/c2cc(OC)ccc2OC)c1,4,3,0,5,1,0
CC(C)NC(=O)CC1C(=O)N(Cc2ccccc2)C(C)c2nc3ccccc3n21 (configuration not stated),-3,x,2,0,1,1
O=C(Cc1ccccc1)NCc1ccc2c(c1)OCO2,11,6,0,4,0.9,1
CCOC(=O)/C(C#N)=C/c1cc(C)n(-c2ccccc2)c1C,76*,14,0,3,0.2,1
COc1ncccc1-c1nnn(-c2ccc(F)cc2)n1,51*,x,1,1,0.5,0
O=C(Nc1nsc(-c2ccccc2)n1)c1cccs1,79*,1,-9,2,0.2,0
O=C(NCCSCc1ccccc1)c1ccc(C2SCC(=O)N2Cc2ccccc2)cc1 (configuration not stated),-6,3,0,6,1.1,2
O=C(Cc1cccs1)Nc1nc2c(s1)CCCC2,16,93*,0,7,0.8,0
COc1ccc2nc(NC(=O)c3cc(C)oc3C)sc2c1,49,37,1,1,0.5,0
SMILES,FLuc inhib CS,Measles CPE,Redox H2O2 prof,ABCG2 inh,FLuc stim CS,ABCB1 block
COc1ccccc1-c1cc(C(=O)Nc2cccnc2)no1,62*,1,0,25,0.4,1
O=C(Nc1nc2ccccc2[nH]1)c1ccc(F)cc1,91*,15,-1,49,0.1,5
COc1ccc(-c2cnnc(N/N=C/c3c(C)nn(-c4ccccc4)c3Cl)n2)cc1,2,1,0,1,1,1
CNCc1ccccc1Sc1ccc(OC)c(OC)c1,-4,40*,-5,4,1,1
CCN(CC)S(=O)(=O)c1ccc(/C=C/C(=O)OCC(=O)Nc2ccc(S(N)(=O)=O)cc2)cc1,-3,28*,0,0,1,0
CC(C(=O)NN=C(c1ccccc1)c1ccccc1)N1CCOCC1 (configuration not stated),-5,x,0,0,1.1,0
COc1cccc(-c2cc(C(=O)Nc3cccc(O)c3)no2)c1,83*,7,2,1,0.2,0
O=C(N/N=C/c1ccccn1)c1ccco1,6,12,-7,2,0.9,0
COc1ccccc1OCC(=O)Nc1ccc(S(=O)(=O)N2CCCCCC2)cc1,-2,18,2,2,1,0
CCc1ccc(/C=C2\Oc3cc(OS(C)(=O)=O)ccc3C2=O)cc1,1,3,1,1,1,0
CC(C)n1cnc2cc(NCc3nc4ccccc4n3C)ccc21,54*,6,0,14,0.5,1
Cc1nn(C)c(Cl)c1CN1CCN(C2CCCC2)C(CCO)C1 (configuration not stated),4,x,0,3,1,1
CC1CC(=O)N(C)c2cc([N+](=O)[O-])ccc2N1 (configuration not stated),-5,x,0,2,1,1
Cc1c(-c2ccccc2)nc2ccccc2c1C(=O)OCC(=O)Nc1ncc(C(F)(F)F)cc1Cl,-2,11,0,1,1,0
CC(C)COc1ccc(/C=C2/Sc3ccccc3C2=O)cc1,57*,4,0,-1,0.4,0
CCOc1ccc(C(=O)c2cc([N+](=O)[O-])ccc2Cl)cc1,-11,10,-2,2,1.1,-1
CC1CCCC(C)N1C(=O)CSc1nnc(COc2ccccc2)n1-c1ccccc1 (configuration not stated),-3,7,0,17,1,5

# Bioassay records (PubChem BioAssay)
